Results published in ChEMBL document CHEMBL1151746, “Antitumor agents 6. Synthesis, structure-activity relationships, and biological evaluation of spiro[imidazolidine-4,3'-thieno[2,3-g]quinoline]-tetraones and spiro[thieno[2,3-g]quinoline-3,5'-[1,2,4]triazinane]-tetraones with potent antiproliferative activity” (J Med Chem, 2008).

Experiments:
CCRF-CEM = assay: Antiproliferative activity against human CCRF-CEM cells after 96 hrs by MTT assay; format: functional, cell-based
Outline: (§1)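 Exponentially growing cells in RPMI 1640 with 10% FCS were resuspended at 1 × 10⁵ cells/mL in RPMI containing serial dilutions of compound (DMSO solution at 200 µM, diluted in medium). After 96 h at 37 °C, viability was read by MTT. Growth was taken as % of untreated controls, which grew at least three rounds. IC50 came from linear regression, as the mean of three independent determinations.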

HeLa = assay: Antiproliferative activity against human HeLa cells after 96 hrs by MTT assay; format: functional, cell-based
Outline: (§2)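 Solid-tumor cells in their specific media with 10% FCS were seeded at 5 × 10⁴ cells/mL and left to adhere 16 h. Serially diluted compound was then added (DMSO solution at 200 µM, diluted in medium). MTT viability was read 4 days later. IC50 came from linear regression against untreated controls, which grew at least three rounds, as the mean of three independent determinations.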

MCF7 = assay: Antiproliferative activity against human MCF7 cells after 96 hrs by MTT assay; format: functional, cell-based; details: MCF7, 96 h; outline: as §2
CCRF-SB = assay: Antiproliferative activity against human CCRF-SB cells after 96 hrs by MTT assay; format: functional, cell-based; outline: as §1
HT-29 = assay: Antiproliferative activity against human HT-29 cells after 96 hrs by MTT assay; format: functional, cell-based; outline: as §2
MRC5 = assay: Antiproliferative activity against human MRC5 cells after 96 hrs by MTT assay; format: cell-based; details: MRC5, 96 h; outline: as §1
MT4 = assay: Antiproliferative activity against human MT4 cells after 96 hrs by MTT assay; format: functional, cell-based; outline: as §1
SF-268 = assay: Antiproliferative activity against human SF-268 cells after 96 hrs by MTT assay; format: functional, cell-based; details: SF-268, 96 h; outline: as §2
XF498 = assay: Antiproliferative activity against human XF498 cells after 96 hrs by MTT assay; format: functional, cell-based; details: XF498, 96 h; outline: as §2
ACHN = assay: Antiproliferative activity against human ACHN cells after 96 hrs by MTT assay; format: functional, cell-based; outline: as §2
[1] = target: DNA topoisomerase 2-alpha (Homo sapiens) (UniProt P11388); assay: Inhibition of DNA topoisomerase 2-mediated negatively supercoiled pBR322 relaxation
Chain of DNA topoisomerase 2-alpha (Homo sapiens) (P11388 whole entry): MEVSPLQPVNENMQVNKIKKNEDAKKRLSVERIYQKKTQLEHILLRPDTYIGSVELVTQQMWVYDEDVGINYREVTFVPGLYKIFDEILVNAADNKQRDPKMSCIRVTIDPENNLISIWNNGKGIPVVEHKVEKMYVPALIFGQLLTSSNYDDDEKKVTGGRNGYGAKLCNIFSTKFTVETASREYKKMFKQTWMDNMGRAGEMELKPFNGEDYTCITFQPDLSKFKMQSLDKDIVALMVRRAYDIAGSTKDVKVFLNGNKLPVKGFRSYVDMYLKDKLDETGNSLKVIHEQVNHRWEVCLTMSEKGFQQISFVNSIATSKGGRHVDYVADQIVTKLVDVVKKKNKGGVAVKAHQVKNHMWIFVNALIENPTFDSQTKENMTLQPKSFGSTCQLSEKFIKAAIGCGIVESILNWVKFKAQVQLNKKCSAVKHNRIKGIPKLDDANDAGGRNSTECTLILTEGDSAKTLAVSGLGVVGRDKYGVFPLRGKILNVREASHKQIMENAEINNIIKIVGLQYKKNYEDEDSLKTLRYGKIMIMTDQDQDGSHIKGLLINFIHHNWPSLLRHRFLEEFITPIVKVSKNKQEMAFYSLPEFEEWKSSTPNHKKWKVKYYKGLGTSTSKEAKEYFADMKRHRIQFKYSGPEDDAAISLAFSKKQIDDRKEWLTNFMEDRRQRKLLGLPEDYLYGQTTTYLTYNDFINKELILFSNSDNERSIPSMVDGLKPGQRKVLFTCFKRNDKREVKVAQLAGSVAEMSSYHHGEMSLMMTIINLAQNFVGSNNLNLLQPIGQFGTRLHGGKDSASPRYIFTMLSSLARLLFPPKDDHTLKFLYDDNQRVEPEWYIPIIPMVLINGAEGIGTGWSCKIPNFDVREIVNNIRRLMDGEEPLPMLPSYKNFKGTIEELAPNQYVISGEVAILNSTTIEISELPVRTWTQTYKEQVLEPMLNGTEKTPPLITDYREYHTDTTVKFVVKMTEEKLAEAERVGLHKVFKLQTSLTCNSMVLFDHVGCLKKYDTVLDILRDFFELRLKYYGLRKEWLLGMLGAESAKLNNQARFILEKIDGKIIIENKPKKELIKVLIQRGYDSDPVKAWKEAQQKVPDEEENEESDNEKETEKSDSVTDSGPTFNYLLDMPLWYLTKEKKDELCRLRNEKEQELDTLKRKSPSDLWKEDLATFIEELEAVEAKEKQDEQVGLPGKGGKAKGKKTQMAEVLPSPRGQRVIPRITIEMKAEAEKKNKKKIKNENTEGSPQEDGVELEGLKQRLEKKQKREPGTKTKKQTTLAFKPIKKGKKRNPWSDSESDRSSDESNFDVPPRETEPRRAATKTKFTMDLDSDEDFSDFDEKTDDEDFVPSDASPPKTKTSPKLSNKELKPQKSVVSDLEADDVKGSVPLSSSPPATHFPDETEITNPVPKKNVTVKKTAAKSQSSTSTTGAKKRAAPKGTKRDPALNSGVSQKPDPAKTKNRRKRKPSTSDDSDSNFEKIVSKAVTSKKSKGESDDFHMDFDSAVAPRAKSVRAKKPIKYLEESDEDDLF

Structure (SMILES)	IC50 (CCRF-CEM) [nM]	IC50 (HeLa) [nM]	IC50 (MCF7) [nM]	IC50 (CCRF-SB) [nM]	IC50 (HT-29; Homo sapiens, HT-29, 96 h) [nM]	IC50 (MRC5) [nM]	IC50 (MT4; Homo sapiens, MT4, 96 h) [nM]	IC50 (SF-268) [nM]	IC50 (XF498) [nM]	IC50 (ACHN) [nM]	Activity [1]	IC50 (HT-29; ht-29) [nM]	IC50 (MT4; mt4) [nM]
COc1cc([C@@H]2c3cc4c(cc3[C@@H](O[C@@H]3O[C@@H]5CO[C@@H](C)O[C@H]5[C@H](O)[C@H]3O)[C@H]3COC(=O)[C@H]23)OCO4)cc(OC)c1O [ETOPOSIDE]	1200	3000	1000	100	2500	3900	1250	3250	3450	2150			
O=C1NNC(=O)C2(CSC3=C2C(=O)c2ncccc2C3=O)N1 (stereo in doubt; (+)-3)					1580		550						
O=C1C2=C(C(=O)c3ncccc31)C1(CS2)NC(=O)N(c2ccc(Cl)cc2)C1=O (racemic)	10	2	4	10	2	800	10	580	590	4	Dose-dependent effect		
O=C1C2=C(C(=O)c3ncccc31)C1(CS2)NC(=O)N(c2ccncc2)C1=O (racemic)	2	10	10	1	2		3	1100	1120	80			
O=C1NC(=O)C2(CSC3=C2C(=O)c2ncccc2C3=O)N1 (racemic)	120	150	120	150				3100	3120	80			
O=C1NN(c2ccc(Cl)cc2)C(=O)C2(CSC3=C2C(=O)c2ncccc2C3=O)N1 (racemic)	50	150	110	51	220		150	2000	2500	360			
CCN(CC)c1ccc(N2C(=O)NC3(CSC4=C3C(=O)c3ncccc3C4=O)C2=O)cc1 (racemic)	20	50	30	9	50		8	960	730	20			
O=C1C2=C(C(=O)c3ncccc31)C1(CS2)NC(=O)N(c2ccc([N+](=O)[O-])cc2)C1=O (racemic)	1	100	350	2	250		8	1520	1030	100			
CCCCc1ccc(N2C(=O)NC3(CSC4=C3C(=O)c3ncccc3C4=O)C2=O)cc1 (racemic)	150	90	70	190	50		200	400	950	50			
O=C1NNC(=O)C2(CSC3=C2C(=O)c2ncccc2C3=O)N1 (single isomer, unassigned; (-))												1600	500
O=C1NNC(=O)C2(CSC3=C2C(=O)c2ncccc2C3=O)N1 (racemic)	450	980	1250	48				4820	5000	1050			
O=C1NN(c2ccc([N+](=O)[O-])cc2)C(=O)C2(CSC3=C2C(=O)c2ncccc2C3=O)N1 (racemic)	2	610	550	2	1010		5	3550	4800	650			
O=C1C2=C(C(=O)c3ncccc31)C1(CS2)NC(=O)N(c2ccc(N3CCOCC3)cc2)C1=O (racemic)	600	200	750	650	750		800	1980	1700	140			
O=C1C2=C(C(=O)c3ncccc31)C1(CS2)NC(=O)N(c2ccccc2)C1=O (racemic)	10	3	1	30	2		25	1700	1510	21			
O=C1NC(=O)C2(CSC3=C2C(=O)c2ncccc2C3=O)N1 (stereo in doubt; (-)-2)												180	120
COc1ccc(N2C(=O)NC3(CSC4=C3C(=O)c3ncccc3C4=O)C2=O)cc1 (racemic)	50	1	50	10	2		70	650	650	50			
COc1ccc(N2NC(=O)NC3(CSC4=C3C(=O)c3ncccc3C4=O)C2=O)cc1 (racemic)	35	150	230	35	650		80	2850	3800	430			
Cc1ccc(N2C(=O)NC3(CSC4=C3C(=O)c3ncccc3C4=O)C2=O)cc1 (racemic)	20	2	2	20	1		27	660	1350	12			
O=C1NC(=O)C2(CSC3=C2C(=O)c2ncccc2C3=O)N1 (single isomer, unassigned; (+))					190		130						
O=C1NN(c2ccccc2)C(=O)C2(CSC3=C2C(=O)c2ncccc2C3=O)N1 (racemic)	90	210	150	39	550		150	2200	4550	940			
CCc1ccc(N2C(=O)NC3(CSC4=C3C(=O)c3ncccc3C4=O)C2=O)cc1 (racemic)	10	5	50	10	1		1	450	1200	5			
Cc1ccc(N2NC(=O)NC3(CSC4=C3C(=O)c3ncccc3C4=O)C2=O)cc1 (racemic)	70	210	410	37	200		100	2100	3800	500			
CC(C)(C)c1ccc(N2C(=O)NC3(CSC4=C3C(=O)c3ncccc3C4=O)C2=O)cc1 (racemic)	200	100	130	200	150		200	500	850	150			
CCCCCc1ccc(N2C(=O)NC3(CSC4=C3C(=O)c3ncccc3C4=O)C2=O)cc1 (racemic)	250	200	250	150	250		190	520	830	250			
